Laboratory results reported in ChEMBL document CHEMBL3826880, “Synthesis and evaluation of (+)-decursin derivatives as inhibitors of the Wnt/β-catenin pathway” (Bioorg Med Chem Lett, 2016).
Active and inactive are the calls of the source. The calls are words filed in the database; no cut-off is given here.

Tested on: not listed separately
Assay: Inhibition of Wnt/beta-catenin pathway in human HEK293 cells at 20 uM after 15 hrs by TOPflash dual luciferase reporter gene assay
Assay type: cell-based
Settings: not given
How it was run: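 HEK293 TOPFlash reporter cells were seeded at 15,000 cells/well in duplicate and grown 24 h. Compounds were then added with Wnt3a-conditioned medium from Wnt3a-secreting L cells (0.22-filtered, two harvests combined); controls ran with or without Wnt3a-CM. After 15 h, dual luciferase activity was read as RLU normalized to cell titer, averaged over three experiments. Single-concentration screen at 20 µM.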

| Compound | inhibition |
| --- | --- |
| CC(=O)Oc1cc(/C=C/C(=O)O[C@H]2Cc3cc4ccc(=O)oc4cc3OC2(C)C)cc(OC(C)=O)c1OC(C)=O | 67.4% |
| CC1(C)Oc2cc3oc(=O)ccc3cc2C[C@@H]1OC(=O)/C=C/c1ccc(O)cc1 | 78.1% |
| CC1(C)Oc2cc3oc(=O)ccc3cc2C[C@@H]1OC(=O)CCc1cccc(O)c1O | 81.4% |
| COc1ccc(OC)c(/C=C/C(=O)O[C@H]2Cc3cc4ccc(=O)oc4cc3OC2(C)C)c1 | 65.3% |
| CC1(C)Oc2cc3oc(=O)ccc3cc2C[C@@H]1OC(=O)/C=C/c1ccc([N+](=O)[O-])cc1 | 34.3% |
| COc1ccccc1/C=C/C(=O)O[C@H]1Cc2cc3ccc(=O)oc3cc2OC1(C)C | 88.3% |
| CC1(C)Oc2cc3oc(=O)ccc3cc2C[C@@H]1OC(=O)CCc1cccc(O)c1 | 42% |
| CC(C)=CC(=O)O[C@H]1Cc2cc3ccc(=O)oc3cc2OC1(C)C [DECURSIN] | 79.4% |
| CC1(C)Oc2cc3oc(=O)ccc3cc2C[C@@H]1OC(=O)/C=C/c1ccccc1O | 94.2% |
| COc1ccc(/C=C/C(=O)O[C@H]2Cc3cc4ccc(=O)oc4cc3OC2(C)C)c(OC)c1 | 52.8% |
| CC1(C)Oc2cc3oc(=O)ccc3cc2C[C@@H]1OC(=O)/C=C/c1ccc(O)c(O)c1 | 99.5% |
| COc1ccc(CCC(=O)O[C@H]2Cc3cc4ccc(=O)oc4cc3OC2(C)C)c(OC)c1 | 18.8% |
| CC1(C)Oc2cc3oc(=O)ccc3cc2C[C@@H]1OC(=O)/C=C/c1cccc(O)c1O | 95.7% |
| COc1ccccc1CCC(=O)O[C@H]1Cc2cc3ccc(=O)oc3cc2OC1(C)C | 50.4% |
| CC(=O)Oc1ccc(/C=C/C(=O)O[C@H]2Cc3cc4ccc(=O)oc4cc3OC2(C)C)cc1OC(C)=O | 94% |
| CC(=O)Oc1cccc(/C=C/C(=O)O[C@H]2Cc3cc4ccc(=O)oc4cc3OC2(C)C)c1OC(C)=O | 89.7% |
| COc1ccc(/C=C/C(=O)O[C@H]2Cc3cc4ccc(=O)oc4cc3OC2(C)C)cc1 | 54.8% |
| COc1cc(OC)c(OC)cc1/C=C/C(=O)O[C@H]1Cc2cc3ccc(=O)oc3cc2OC1(C)C | 59.6% |
| COc1cccc(CCC(=O)O[C@H]2Cc3cc4ccc(=O)oc4cc3OC2(C)C)c1 | 49.9% |
| CC1(C)Oc2cc3oc(=O)ccc3cc2C[C@@H]1OC(=O)CCc1ccc(O)cc1 | 32.8% |
| CC1(C)Oc2cc3oc(=O)ccc3cc2C[C@@H]1OC(=O)/C=C/c1cccc(Br)c1 | 84.8% |
| CC(=O)Oc1ccc(/C=C/C(=O)O[C@H]2Cc3cc4ccc(=O)oc4cc3OC2(C)C)cc1 | 79.6% |
| COc1ccc(/C=C/C(=O)O[C@H]2Cc3cc4ccc(=O)oc4cc3OC2(C)C)cc1OC | 42.3% |

| Compound | inhibition |
| --- | --- |
| COc1cc(/C=C/C(=O)O[C@H]2Cc3cc4ccc(=O)oc4cc3OC2(C)C)cc(OC)c1OC | 46.9% |
| CC1(C)Oc2cc3oc(=O)ccc3cc2C[C@@H]1OC(=O)/C=C/c1cccc(F)c1 | 93.6% |
| CC(=O)Oc1ccccc1/C=C/C(=O)O[C@H]1Cc2cc3ccc(=O)oc3cc2OC1(C)C | 95.9% |
| COc1ccc(CCC(=O)O[C@H]2Cc3cc4ccc(=O)oc4cc3OC2(C)C)cc1 | 41.5% |
| COc1ccc(CCC(=O)O[C@H]2Cc3cc4ccc(=O)oc4cc3OC2(C)C)cc1OC | 25.1% |
| COc1ccc(OC)c(CCC(=O)O[C@H]2Cc3cc4ccc(=O)oc4cc3OC2(C)C)c1 | 19.9% |
| CC1(C)Oc2cc3oc(=O)ccc3cc2C[C@@H]1OC(=O)/C=C/c1cc(O)c(O)c(O)c1 | 75.3% |
| CC(=O)Oc1ccc(CCC(=O)O[C@H]2Cc3cc4ccc(=O)oc4cc3OC2(C)C)cc1 | 12% |
| CC1(C)Oc2cc3oc(=O)ccc3cc2C[C@@H]1OC(=O)CCc1ccccc1O | 10% |
| COc1cccc(/C=C/C(=O)O[C@H]2Cc3cc4ccc(=O)oc4cc3OC2(C)C)c1 | 87.5% |
| CC1(C)Oc2cc3oc(=O)ccc3cc2C[C@@H]1OC(=O)/C=C/c1ccccc1 | 81.1% |
| CC(=O)Oc1cccc(CCC(=O)O[C@H]2Cc3cc4ccc(=O)oc4cc3OC2(C)C)c1OC(C)=O | 77.7% |
| COc1cccc(CCC(=O)O[C@H]2Cc3cc4ccc(=O)oc4cc3OC2(C)C)c1OC | 13.5% |
| CC(=O)Oc1ccc(CCC(=O)O[C@H]2Cc3cc4ccc(=O)oc4cc3OC2(C)C)cc1OC(C)=O | 46.4% |
| COc1cccc(/C=C/C(=O)O[C@H]2Cc3cc4ccc(=O)oc4cc3OC2(C)C)c1OC | 57.8% |
| CC1(C)Oc2cc3oc(=O)ccc3cc2C[C@@H]1OC(=O)/C=C/c1ccc(Br)cc1 | 40.1% |
| CC1(C)Oc2cc3oc(=O)ccc3cc2C[C@@H]1OC(=O)CCc1ccc(O)c(O)c1 | 68% |
| CC1(C)Oc2cc3oc(=O)ccc3cc2C[C@@H]1OC(=O)/C=C/c1cccc(O)c1 | 93.3% |
| CC(=O)Oc1cccc(/C=C/C(=O)O[C@H]2Cc3cc4ccc(=O)oc4cc3OC2(C)C)c1 | 97% |
| CC(=O)Oc1cccc(CCC(=O)O[C@H]2Cc3cc4ccc(=O)oc4cc3OC2(C)C)c1 | 27.5% |
| CC1(C)Oc2cc3oc(=O)ccc3cc2C[C@@H]1OC(=O)CCc1ccccc1 | 10.6% |
| CC(=O)Oc1ccccc1CCC(=O)O[C@H]1Cc2cc3ccc(=O)oc3cc2OC1(C)C | 23.1% |

Tested on: not listed separately
Assay: Cytotoxicity against human PC3 cells assessed as cell viability after 24 to 48 hrs by cell Titer-Glo assay
Assay type: functional, cell-based
Settings: PC-3
How it was run: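 Androgen-independent PC3 cells in 96-well plates were exposed to varying compound concentrations for 24 h (figure legend) or 48 h (methods note). Viability was measured in triplicate with the CellTiter-Glo luminescent assay.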

| Compound | IC50 |
| --- | --- |
| CC(=O)Oc1cccc(/C=C/C(=O)O[C@H]2Cc3cc4ccc(=O)oc4cc3OC2(C)C)c1 | 8.97 µM |

Tested on: not listed separately
Assay: Inhibition of Wnt/beta-catenin pathway in human HEK293 cells assessed as decrease in Wnt3a-CM-induced beta-catenin response transcription after 15 hrs by TOPflash dual luciferase reporter gene assay
Assay type: cell-based
Settings: HEK293, 15 h

| Compound | IC50 |
| --- | --- |
| CC(=O)Oc1cccc(/C=C/C(=O)O[C@H]2Cc3cc4ccc(=O)oc4cc3OC2(C)C)c1 | 9.85 µM |

Target: T1, Catenin beta-1 (Homo sapiens) (UniProt P35222)
T1 sequence (whole entry): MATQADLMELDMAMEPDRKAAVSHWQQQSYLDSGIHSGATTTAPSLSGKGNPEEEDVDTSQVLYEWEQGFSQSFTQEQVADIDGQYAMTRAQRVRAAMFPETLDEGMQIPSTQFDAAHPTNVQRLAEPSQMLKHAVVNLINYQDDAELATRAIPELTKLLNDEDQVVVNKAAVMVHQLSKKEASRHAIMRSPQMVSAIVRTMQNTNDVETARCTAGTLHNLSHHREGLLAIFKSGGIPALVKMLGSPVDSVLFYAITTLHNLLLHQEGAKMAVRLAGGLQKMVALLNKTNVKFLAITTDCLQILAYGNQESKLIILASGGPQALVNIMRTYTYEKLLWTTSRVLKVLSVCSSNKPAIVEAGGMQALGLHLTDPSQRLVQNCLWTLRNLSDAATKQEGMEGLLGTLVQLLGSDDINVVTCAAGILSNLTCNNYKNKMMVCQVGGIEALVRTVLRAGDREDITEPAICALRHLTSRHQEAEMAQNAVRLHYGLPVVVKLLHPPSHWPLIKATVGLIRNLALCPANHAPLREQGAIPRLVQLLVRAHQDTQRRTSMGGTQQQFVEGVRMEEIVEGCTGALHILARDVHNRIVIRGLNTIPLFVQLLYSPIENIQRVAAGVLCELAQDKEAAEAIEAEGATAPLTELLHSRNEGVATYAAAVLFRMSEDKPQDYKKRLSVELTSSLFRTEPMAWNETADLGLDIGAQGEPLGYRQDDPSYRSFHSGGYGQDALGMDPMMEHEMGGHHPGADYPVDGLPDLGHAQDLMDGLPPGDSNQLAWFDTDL
Assay: Downregulation of Wnt3a-CM-induced beta-catenin levels in human HEK293 cells at 12.5 to 50 uM after 15 hrs by Western blot analysis
Assay type: cell-based
Settings: not given
How it was run: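 HEK293 reporter cells were treated with vehicle (DMSO) or compound in the presence of Wnt3a-CM for 15 h. Cytosolic proteins were western blotted with a β-catenin antibody, then reprobed for actin as the fraction control, with HRP secondary and ECL detection.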

| Compound | Activity |
| --- | --- |
| CC(=O)Oc1cccc(/C=C/C(=O)O[C@H]2Cc3cc4ccc(=O)oc4cc3OC2(C)C)c1 | Active |

Target: T1, Catenin beta-1 (Homo sapiens)
Assay: Downregulation of cytoplasmic beta-catenin levels in human PC3 cells after 15 hrs by Western blot analysis
Assay type: cell-based
Settings: PC-3
How it was run: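 Cytosolic fractions from PC3 cells (DMEM, 10% FBS) treated with vehicle (DMSO) or compound were western blotted with a β-catenin antibody, then reprobed with anti-actin as the fraction control.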

| Compound | Activity |
| --- | --- |
| CC(=O)Oc1cccc(/C=C/C(=O)O[C@H]2Cc3cc4ccc(=O)oc4cc3OC2(C)C)c1 | Dose-dependent effect |

Target: T1, Catenin beta-1 (Homo sapiens)
Assay: Inhibition of beta-catenin levels in human PC3 cells assessed as downregulation of cyclinD1 levels at 12.5 to 50 uM after 15 hrs by Western blot analysis
Assay type: cell-based
Settings: PC-3
How it was run: (§1)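 PC3 cells were incubated with vehicle (DMSO) or compound for 15 h. Cell extracts were western blotted with anti-cyclin D1 and anti-myc antibodies, then reprobed with anti-actin as the control, with ECL detection.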

| Compound | inhibition |
| --- | --- |
| CC(=O)Oc1cccc(/C=C/C(=O)O[C@H]2Cc3cc4ccc(=O)oc4cc3OC2(C)C)c1 | Active |

Target: T1, Catenin beta-1 (Homo sapiens)
Assay: Inhibition of beta-catenin levels in human PC3 cells assessed as downregulation of c-myc levels at 12.5 to 50 uM after 15 hrs by Western blot analysis
Assay type: cell-based
Settings: PC-3
How it was run: as §1

| Compound | inhibition |
| --- | --- |
| CC(=O)Oc1cccc(/C=C/C(=O)O[C@H]2Cc3cc4ccc(=O)oc4cc3OC2(C)C)c1 | Active |

Tested on: not listed separately
Assay: Antitumor activity against human PC3 cells xenografted in athymic nude mouse at 50 mg/kg, ip administered daily for 5 weeks
Assay type: functional
Settings: PC-3, ip, 840 h, read-out: TGI

| Compound | inhibition in vivo at 50 mg/kg |
| --- | --- |
| CC1(C)Oc2cc3oc(=O)ccc3cc2C[C@@H]1OC(=O)/C=C/c1ccc(O)c(O)c1 | > 80% |

Tested on: not listed separately
Assay: Inhibition of Wnt/beta-catenin pathway in human HEK293 cells after 15 hrs by TOPflash dual luciferase reporter gene assay
Assay type: cell-based
Settings: HEK293, 15 h

| Compound | IC50 |
| --- | --- |
| CC(C)=CC(=O)O[C@H]1Cc2cc3ccc(=O)oc3cc2OC1(C)C [DECURSIN] | 176 µM |
| CC1(C)Oc2cc3oc(=O)ccc3cc2C[C@@H]1OC(=O)/C=C/c1ccc(O)c(O)c1 | 12.3 µM |
